Source: ChEMBL document CHEMBL2057165, “Synthesis and antiviral properties of novel 7-heterocyclic substituted 7-deaza-adenine nucleoside inhibitors of Hepatitis C NS5B polymerase” (Bioorg Med Chem, 2012)

Tests used:
Hepatitis C virus = test: Antiviral activity against Hepatitis C virus genotype 1b infected in human HBI10A cells assessed as inhibition of viral replication in presence of 10% FBS; type: functional, organism-based, Hepacivirus hominis
In short: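 HBI10A hepatoma cells stably carrying a genotype 1b subgenomic bicistronic HCV replicon; EC50 measured in the presence of 10% fetal bovine serum; mean of ≥3 experiments, SD within 20%.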

[1] = Prodrug activation in hamsters liver assessed as NMP formation at 10 mg/kg; type: organism-based; set-up: dose 10 mg/kg; settings: cricetinae, in vivo
In short: (§1)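 Prodrug dosed at 10 mg/Kg in hamster; liver analysed for NTP and NMP species.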

[2] = Prodrug activation in hamsters liver assessed as NTP formation at 10 mg/kg; type: organism-based; set-up: dose 10 mg/kg; settings: cricetinae, in vivo; in short: as §1
[3] = Inhibition of Hepatitis C virus NS5B polymerase; set-up: species or system Hepacivirus hominis
In short: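 Nucleoside triphosphates tested in an NS5B polymerization assay on a heteromeric RNA template; IC50 given as mean of ≥3 experiments, SD within 20%.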

Liver [4] = test: Drug uptake in Wistar Han rat liver assessed as nucleotide triphosphate level per gram of tissue at 20 mg/kg, iv measured after 6 hrs; type: ADME, organism-based; set-up: dose 20 mg/kg, route intravenous; settings: in vivo
In short: (§2)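 Wistar Han rats given 20 mg/Kg intravenously; NTP in liver measured up to 12 h after dosing, at 3, 6 and 12 h (nmol/g); parent nucleoside measured in plasma, and liver NTP/plasma nucleoside ratio computed at each timepoint.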

Liver [5] = test: Drug uptake in Wistar Han rat liver assessed as nucleotide triphosphate level per gram of tissue at 20 mg/kg, po measured after 12 hrs; type: ADME, organism-based; set-up: dose 20 mg/kg, route oral; settings: in vivo
In short: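 Wistar Han rats dosed orally at 20 mg/Kg; NTP in liver measured 12 h after dosing, in nmol/g.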

[6] = Oral bioavailability in Wistar Han rat at 1 mg/kg; type: ADME, organism-based; settings: in vivo
In short: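 Pharmacokinetics in Wistar Han rats after 1 mg/Kg given intravenously and orally; parent nucleoside followed in plasma to derive clearance, volume of distribution and oral bioavailability (F).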

Nucleic Acid = test: Ratio of drug level in nucleotide triphosphate level in liver to parent compound level in plasma in Wistar Han rat at 20 mg/kg, iv measured after 3 to 12 hrs; type: ADME, organism-based; set-up: dose 20 mg/kg, route intravenous; settings: in vivo; in short: as §2
Liver [7] = test: Drug uptake in Wistar Han rat liver assessed as nucleotide triphosphate level per gram of tissue at 20 mg/kg, iv measured after 12 hrs; type: ADME, organism-based; set-up: dose 20 mg/kg, route intravenous; settings: in vivo; in short: as §2
Liver [8] = test: Drug uptake in Wistar Han rat liver assessed as nucleotide triphosphate level per gram of tissue at 20 mg/kg, iv measured after 3 hrs; type: ADME, organism-based; set-up: dose 20 mg/kg, route intravenous; settings: in vivo; in short: as §2
[9] = Inhibition of human DNA polymerase gamma
[10] = Inhibition of human DNA polymerase beta
[11] = Inhibition of human DNA polymerase alpha

| SMILES | EC50 (Hepatitis C virus) | IC50 [3] | other results |
| --- | --- | --- | --- |
| CCOC(=O)[C@@H](C)NP(=O)(OC[C@H]1O[C@@H](n2cc(-c3ccn[nH]3)c3c(N)ncnc32)[C@](C)(F)[C@@H]1O)Oc1ccccc1 (stereo partly drawn) | > 50 µM | – | Drug metabolism [1]: Active; Drug metabolism [2]: Not Active |
| CCOC(=O)[C@@H](C)NP(=O)(OC[C@H]1O[C@@H](n2cc(-c3ccn[nH]3)c3c(N)ncnc32)[C@](C)(O)[C@@H]1O)Oc1ccccc1 (stereo partly drawn) | 1.8 µM | – | – |
| C[C@@]1(O)[C@H](O)[C@@H](COP(=O)(O)OP(=O)(O)OP(=O)(O)O)O[C@H]1n1ccc2c(N)ncnc21 | – | 0.1 µM | – |
| C[C@@]1(F)[C@H](O)[C@@H](CO)O[C@H]1n1cc(-c2ncco2)c2c(N)ncnc21 | 37 µM | – | – |
| C[C@@]1(F)[C@H](O)[C@@H](CO)O[C@H]1n1cc(-c2ccn[nH]2)c2c(N)ncnc21 | 35 µM | – | – |
| C[C@@]1(O)[C@H](O)[C@@H](COP(=O)(O)OP(=O)(O)OP(=O)(O)O)O[C@H]1n1cc(-c2cc[nH]n2)c2c(N)ncnc21 | – | 0.1 µM | IC50 [9]: > 10 µM; IC50 [10]: > 10 µM; IC50 [11]: > 10 µM |
| C[C@@]1(O)[C@H](O)[C@@H](COP(=O)(O)OP(=O)(O)OP(=O)(O)O)O[C@H]1n1cc(-c2cn[nH]c2)c2c(N)ncnc21 | – | 8.4 µM | – |
| C[C@@]1(O)[C@H](O)[C@@H](COP(=O)(O)OP(=O)(O)OP(=O)(O)O)O[C@H]1n1cc(-c2ncccn2)c2c(N)ncnc21 | – | 12 µM | – |
| C[C@@]1(O)[C@H](O)[C@@H](COP(=O)(O)OP(=O)(O)OP(=O)(O)O)O[C@H]1n1cc(-c2ncco2)c2c(N)ncnc21 | – | 0.5 µM | – |
| Cn1cc(-c2cn([C@@H]3O[C@H](COP(=O)(O)OP(=O)(O)OP(=O)(O)O)[C@@H](O)[C@@]3(C)O)c3ncnc(N)c23)nn1 | – | 8.4 µM | – |
| Cc1noc(-c2cn([C@@H]3O[C@H](COP(=O)(O)OP(=O)(O)OP(=O)(O)O)[C@@H](O)[C@@]3(C)O)c3ncnc(N)c23)n1 | – | 8.4 µM | – |
| C[C@@]1(O)[C@H](O)[C@@H](COP(=O)(O)OP(=O)(O)OP(=O)(O)O)O[C@H]1n1cc(-c2nnco2)c2c(N)ncnc21 | – | > 95 µM | – |
| C[C@@]1(F)[C@H](O)[C@@H](COP(=O)(O)OP(=O)(O)OP(=O)(O)O)O[C@H]1n1cc(-c2ncon2)c2c(N)ncnc21 | – | 0.4 µM | – |
| C[C@@]1(F)[C@H](O)[C@@H](COP(=O)(O)OP(=O)(O)OP(=O)(O)O)O[C@H]1n1cc(-c2ncco2)c2c(N)ncnc21 | – | 0.3 µM | – |
| C[C@@]1(F)[C@H](O)[C@@H](COP(=O)(O)OP(=O)(O)OP(=O)(O)O)O[C@H]1n1cc(-c2ccn[nH]2)c2c(N)ncnc21 | – | 0.07 µM | IC50 [9]: > 10 µM; IC50 [10]: > 10 µM; IC50 [11]: > 10 µM |
| C[C@@]1(O)[C@H](O)[C@@H](CO)O[C@H]1n1ccc2c(N)ncnc21 [BETA-2'-C-METHYL-7-DEAZA-ADENOSINE] | 0.3 µM | – | – |

Further lines, with some results ahead:

| EC50 (Hepatitis C virus) | IC50 [3] | SMILES | other results |
| --- | --- | --- | --- |
| 46 µM | – | C[C@@]1(O)[C@H](O)[C@@H](CO)O[C@H]1n1cc(-c2nnco2)c2c(N)ncnc21 | – |
| > 100 µM | – | C[C@@]1(O)[C@H](O)[C@@H](CO)O[C@H]1n1cc(-c2cc[nH]n2)c2c(N)ncnc21 | – |
| 30 µM | – | C[C@@]1(O)[C@H](O)[C@@H](CO)O[C@H]1n1cc(-c2cn[nH]c2)c2c(N)ncnc21 | – |
| > 100 µM | – | C[C@@]1(O)[C@H](O)[C@@H](CO)O[C@H]1n1cc(-c2ncccn2)c2c(N)ncnc21 | – |
| 7.8 µM | – | C[C@@]1(O)[C@H](O)[C@@H](CO)O[C@H]1n1cc(-c2ncco2)c2c(N)ncnc21 | – |
| 42 µM | – | Cn1cc(-c2cn([C@@H]3O[C@H](CO)[C@@H](O)[C@@]3(C)O)c3ncnc(N)c23)nn1 | – |
| 1.9 µM | – | C[C@@]1(O)[C@H](O)[C@@H](CO)O[C@H]1n1cc(-c2ncon2)c2c(N)ncnc21 | Drug uptake (Liver [4]): 3.9 nmol/g; Drug uptake (Liver [5]): 0.4 nmol/g; bioavailability [6]: 14.7%; Ratio (Nucleic Acid): 20; Drug uptake (Liver [7]): 0.5 nmol/g; Drug uptake (Liver [8]): 11.9 nmol/g |
| 42 µM | – | Cc1noc(-c2cn([C@@H]3O[C@H](CO)[C@@H](O)[C@@]3(C)O)c3ncnc(N)c23)n1 | – |
| 41 µM | – | C[C@@]1(F)[C@H](O)[C@@H](CO)O[C@H]1n1cc(-c2ncon2)c2c(N)ncnc21 | – |
| – | 0.5 µM | C[C@@]1(O)[C@H](O)[C@@H](COP(=O)(O)OP(=O)(O)OP(=O)(O)O)O[C@H]1n1cc(-c2ncon2)c2c(N)ncnc21 | IC50 [9]: > 10 µM; IC50 [10]: > 10 µM; IC50 [11]: > 10 µM |
